Experiments:
[1] = Solubility in PBS pH 7.4 after 24 hrs by LC-MS/MS analysis; format: physicochemical
Summary of the method: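 Solubility in 10 mM PBS, pH 7.4.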

Aminopeptidase N = target: T1, Aminopeptidase N (Sus scrofa, UniProt P15145); test: Inhibition of porcine APN using fluorogenic substrate H-Leu-AMC measured for 1 hr
T1 sequence (P15145 whole entry): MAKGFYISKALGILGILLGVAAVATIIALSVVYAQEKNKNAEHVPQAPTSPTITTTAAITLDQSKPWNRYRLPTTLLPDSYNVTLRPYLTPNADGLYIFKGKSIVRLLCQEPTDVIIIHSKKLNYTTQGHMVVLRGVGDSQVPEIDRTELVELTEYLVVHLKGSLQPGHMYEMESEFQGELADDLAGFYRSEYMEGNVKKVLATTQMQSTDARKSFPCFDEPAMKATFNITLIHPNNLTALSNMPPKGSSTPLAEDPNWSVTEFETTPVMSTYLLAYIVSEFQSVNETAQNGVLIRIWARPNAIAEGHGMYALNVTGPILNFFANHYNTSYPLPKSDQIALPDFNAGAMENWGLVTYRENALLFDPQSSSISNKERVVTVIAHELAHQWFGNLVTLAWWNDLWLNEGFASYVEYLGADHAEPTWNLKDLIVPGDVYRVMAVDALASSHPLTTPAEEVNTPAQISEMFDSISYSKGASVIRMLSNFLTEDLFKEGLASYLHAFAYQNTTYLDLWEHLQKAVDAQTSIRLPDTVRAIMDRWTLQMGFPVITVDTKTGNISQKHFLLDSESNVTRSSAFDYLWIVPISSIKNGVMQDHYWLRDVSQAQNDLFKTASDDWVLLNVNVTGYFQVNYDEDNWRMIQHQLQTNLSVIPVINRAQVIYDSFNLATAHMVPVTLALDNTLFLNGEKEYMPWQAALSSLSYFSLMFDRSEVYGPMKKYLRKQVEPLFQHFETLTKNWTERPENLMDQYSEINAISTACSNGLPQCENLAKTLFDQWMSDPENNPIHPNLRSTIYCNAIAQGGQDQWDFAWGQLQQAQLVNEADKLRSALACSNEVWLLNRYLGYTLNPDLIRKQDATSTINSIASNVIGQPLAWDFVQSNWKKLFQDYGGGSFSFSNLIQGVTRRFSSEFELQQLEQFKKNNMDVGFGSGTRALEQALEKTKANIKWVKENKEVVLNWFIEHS

[2] = Cytotoxicity against human HeLa cells assessed as LDH release incubated for 24 hrs by membrane integrity assay; format: toxicity, cell-based
Summary of the method: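 HeLa cells (20,000/well) exposed to compound up to 250 μM for 24 h at 37 °C, 5% CO2 in DMEM with 10% FBS, 4.5 mg/mL glucose and 2 mM L-glutamine. LDH release expressed as % of Triton X-100 maximum lysis; IC50 is the concentration giving 50% cytotoxicity.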

[3] = target: T2, Protein deacetylase HDAC6 (Homo sapiens) (UniProt Q9UBN7); test: Inhibition of recombinant human His-tagged HDAC6 expressed in baculovirus expression system using fluorogenic peptide substrate measured after 45 mins at 100 uM relative to control
T2 sequence (whole entry): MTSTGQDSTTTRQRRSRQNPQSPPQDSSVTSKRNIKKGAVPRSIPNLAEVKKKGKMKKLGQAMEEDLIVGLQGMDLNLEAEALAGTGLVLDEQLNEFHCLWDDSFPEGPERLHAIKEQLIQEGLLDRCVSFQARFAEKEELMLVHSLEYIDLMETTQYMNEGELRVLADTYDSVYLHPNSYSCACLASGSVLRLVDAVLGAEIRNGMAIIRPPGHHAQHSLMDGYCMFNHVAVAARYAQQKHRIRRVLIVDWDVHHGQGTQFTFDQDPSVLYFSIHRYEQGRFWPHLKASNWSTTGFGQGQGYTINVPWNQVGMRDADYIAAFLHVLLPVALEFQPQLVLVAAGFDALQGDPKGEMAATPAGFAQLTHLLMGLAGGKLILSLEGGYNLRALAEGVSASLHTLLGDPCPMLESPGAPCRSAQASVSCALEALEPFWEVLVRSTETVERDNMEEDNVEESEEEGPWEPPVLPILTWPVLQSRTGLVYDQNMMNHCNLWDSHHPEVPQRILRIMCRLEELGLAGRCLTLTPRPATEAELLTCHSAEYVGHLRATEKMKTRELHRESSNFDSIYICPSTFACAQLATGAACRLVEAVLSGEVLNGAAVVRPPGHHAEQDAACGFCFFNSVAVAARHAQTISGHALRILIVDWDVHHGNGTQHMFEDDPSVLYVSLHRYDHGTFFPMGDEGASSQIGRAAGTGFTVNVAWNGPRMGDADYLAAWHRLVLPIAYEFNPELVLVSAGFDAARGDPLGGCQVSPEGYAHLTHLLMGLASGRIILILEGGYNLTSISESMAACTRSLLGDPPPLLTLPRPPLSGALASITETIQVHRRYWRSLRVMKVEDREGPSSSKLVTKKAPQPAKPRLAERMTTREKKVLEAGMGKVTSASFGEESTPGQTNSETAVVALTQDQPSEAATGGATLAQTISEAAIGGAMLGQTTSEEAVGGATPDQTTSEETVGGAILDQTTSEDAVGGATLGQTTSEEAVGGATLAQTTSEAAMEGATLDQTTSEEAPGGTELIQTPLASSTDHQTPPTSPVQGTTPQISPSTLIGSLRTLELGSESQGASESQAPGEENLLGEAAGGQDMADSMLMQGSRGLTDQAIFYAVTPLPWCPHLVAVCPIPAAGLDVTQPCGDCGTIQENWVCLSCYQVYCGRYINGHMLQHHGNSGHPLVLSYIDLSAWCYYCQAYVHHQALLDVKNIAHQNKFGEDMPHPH
Summary of the method: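 Human HDAC6 fluorimetric kit with Fluor de Lys substrate; panobinostat as control inhibitor. Percent inhibition at 100 μM, one experiment in duplicate.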

[4] = Stability in mouse plasma assessed as half life at 37 degC; format: ADME, cell-free
[5] = Inhibition of bacterial NDM-1 (unknown origin) expressed in Escherichia coli EXPRESS BL21(DE3) assessed as inhibition constant by measuring rate of substrate hydrolysis by UV-visible spectrophotometry; design: species or system Bacteria
Summary of the method: (§1)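 Reporter-substrate assay with purified MBL (1–70 nM final) in 50 mM HEPES pH 7.5 at 30 °C. […] Inhibitor 0.5–1000 μM final. Ki derived from the v0/vi vs [I] slope assuming competitive inhibition, or from a Dixon plot. Ki given when inhibition >70%, otherwise % inhibition at 100 μM. Triplicate.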

[6] = n-Octanol/PBS partition coefficient, logD of the compound at pH 7.4 after 2 hrs by LC-MS/MS analysis; format: physicochemical
Summary of the method: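 LogD from partitioning between 10 mM PBS pH 7.4 and n-octanol (1:1).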

[7] = Inhibition of bacterial IMP-1 (unknown origin) expressed in Escherichia coli EXPRESS BL21(DE3) assessed as inhibition constant by measuring rate of substrate hydrolysis by UV-visible spectrophotometry; design: species or system Bacteria; summary of the method: as §1
[8] = Inhibition of bacterial VIM-1 (unknown origin) expressed in Escherichia coli EXPRESS BL21(DE3) assessed as inhibition constant by measuring rate of substrate hydrolysis by UV-visible spectrophotometry; design: species or system Bacteria; summary of the method: as §1

SMILES | solubility at 24 h [1] [µM] | IC50 (Aminopeptidase N) [nM] | CC50 at 24 h [2] [nM] | inhibition [3] [%] | half-life [4] [h] | Ki [5] [nM] | logD at 2 h [6] | Ki [7] [nM] | Ki [8] [nM]
O=C(O)[C@H](CCn1c(-c2ccccc2)n[nH]c1=S)N(Cc1c[nH]cn1)Cc1c[nH]cn1 | ≥ 200 | 27000 | > 250000 | < 100 | > 6 | 40 | -2.2 | 6200 | 390
O=C(O)[C@H](CCCn1c(-c2ccccc2)n[nH]c1=S)N(Cc1c[nH]cn1)Cc1c[nH]cn1 | ≥ 200 | 30000 | > 250000 | < 100 | > 6 | 30 | -2.12 | – | 150
O=C(O)[C@H](CCCn1c(-c2ccc3ccccc3c2)n[nH]c1=S)N(Cc1c[nH]cn1)Cc1c[nH]cn1 | ≥ 200 | 16000 | – | < 100 | > 6 | 30 | -0.823 | 4700 | 520
Cc1[nH]cnc1CN(Cc1c[nH]cn1)[C@@H](CCCn1c(-c2ccccc2)n[nH]c1=S)C(=O)O | ≥ 200 | – | 105000 | < 100 | > 6 | 38 | -1.93 | 4500 | 380
O=C(O)[C@H](CCCn1c(-c2ccccc2)n[nH]c1=S)N(Cc1ccccn1)Cc1ccccn1 | ≥ 200 | – | – | < 100 | > 6 | 570 | 0.243 | – | 1700
